Experimental data published in the EternaBench riboswitch data.

Tested on: MS2 coat protein
Test: apparent Kd, MS2 coat protein; higher = weaker binding; RNA-MaP array; FMN 200 µM where present
Summary of the method: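 Designs were transcribed by stalled E. coli RNA polymerase on Illumina sequencing-chip clusters. They were titrated with SNAP-549-labelled MS2 coat protein from 0.7 or 1.5 nM, doubling to 3 µM, without and then with constant ligand. Buffer: 100 mM Tris-HCl pH 7.5, 80 mM KCl, 4 mM MgCl2, BSA, DTT, yeast tRNA, Tween-20. Green signal was normalised to red-channel RNA signal and control-cluster median Fmax. Apparent Kd is the median of filtered per-cluster binding-curve fits.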

[1] = designed as: OFF switch for flavin mononucleotide, no ligand
[2] = ligand present: flavin mononucleotide, designed as: OFF switch for flavin mononucleotide
[3] = designed as: ON switch for flavin mononucleotide, no ligand
[4] = ligand present: flavin mononucleotide, designed as: ON switch for flavin mononucleotide

Sequence	apparent Kd [1] [nM]	apparent Kd [2] [nM]	apparent Kd [3] [nM]	apparent Kd [4] [nM]
GUGACGAAUGUAGGAUAUGCUGAGGAAUACUCAGCAGAAGGACAUGAGGAUCACCCAUGUCAUCCUUAUAAUAAAUAACGUCAC	12.6	18.1	–	–
ACAAAUGGAGGAUAUACAUGAGGAUCACCCAUGUAUAUCCUACAUAUGUGAUUUUUAUGUAGAAGGCCAUUUGA	12.8	13.4	–	–
GUGAAGUAAGGAUAUAGUGGAAAAGAUAAGGUAUGAGAGUUCUAGAAGGUACAUGAGGAUCACCCAUGUUAGGG	301	186	–	–
ACUGGGCGCCGACCCAUGUCUAUGGAGGAUAUUACUGCCGGUAUCUCACAUGAGGAUCACCCAUGUAAGAAGGCCAUAAACACC	19.5	221	–	–
AAAAGGUCAGGAUAUCGGCGCGGUUGGGAGGCAGGUCCGCGCGAGAAGGGACAUGAGGAUCACCCAUGUUAAAA	29.2	32.4	–	–
GUAGCAUACUGAGGAUAUUCAUACCGGAAACGGACAUGAGGAUCACCCAUGUGGCGAAAGCCUUUGGAGAAGGCAGAAUGCUAC	–	–	13.7	13.7
UAAGAGUGAGGAUAUUCGUAGUACACGGAGACGUGUAUUACGGAGAAGGCACAUGAGGAUCACCCAUGUUCCUU	15.6	48.5	–	–
GGAAGACAAAGUCUUCCUAUUCGAACAUGAGGAUCACCCAUGUAGGAUAUGCUACUCAAAGAGUAGCAGAAGGACAUGUGCUUU	34.8	160	–	–
GUCAGCUCGUGAGGAUAUACAUGUGCUGGAUACAGCACUAAAGUUUUCACAUGAGGAUCACCCAUGUAGAAGGCACGAGCUGAU	15.3	33.9	–	–
UCGGCGCGAGGAUAUGCGGUUCCUCCCUAGGGCCGGAGCGUACAUGAGGAUCACCCAUGUAGAAGGCGCGCCGC	12.3	15	–	–
GCGUCAGAAUUAAUUGUGACAUACAGAAGGCAAUAGUUUAUUUCAGACAUGAGGAUCACCCAUGUUGAGGAUAUGUAUUUACUC	8.92	7.82	–	–
GGUACACAUGAGGAUCACCCAUGUCGUAUGACAUGAGGAUAUGUACAGACUUCGGUCUGUACAGAAGGCAUGUGUC	–	–	28.1	445
CUAGAUAUGUAAGGAUAUAUAGUGGAAUACACUAUAGAAGGUAUGUGAGAACAUGAGGAUCACCCAUGUCAUUGGAUAUCUAGA	–	–	33.7	37.6
CUGCUCCGUGUAGGAUAUGCGUACAACCAAUAUGCAGAAGGACAUGAGGAUCACCCAUGUAUGUUAUUAUCACGUGAAGCGUCC	22.3	61.1	–	–
AACCACGUUAGAUUAAGCGUGACAUGAGGAUCACCCAUGUGUCAGGAUAUACAUGGGCGGGCCCAGUAGAAGGGACUUAAUAGC	–	–	146	91
UCACGGGUUUGAGGAUAUAUUAUUAUUAUUUAAAUAGAAGGCAAAGAAAUUGUUAUUUCACUAUACAUGAGGAUCACCCAUGUU	25.4	23.4	–	–
GAGAAGAAGUUAGGAUAUUGGAUAGGGACGGAAUAAGAAGGAGCAAGACAUGAGGAUCACCCAUGUGUAGAAGAAGAGAUCCUC	520	384	–	–
ACAUGAGGAUCACCCAUGUGAAAAGAAUGGCUGACACAGAGAUAGGAUAUAUGUGCAUAUCUAACGUAGAAGGGUCAUGACUGG	33.3	36.4	–	–
UCAUUUCAGAAAGGAUAUUAAUUCAUGACGAUACAUGAGGAUCACCCAUGUUAAGAAGGUUCUAAUACAAAUAAUGCAUUGUUC	13.2	10.5	–	–
CAGUCUACAGGAUAUACAUGAGGAUCACCCAUGUGUAUCAACCUUCUGUGAUCCUCAUGUAGAAGGGUAGACUG	13.5	10.9	–	–
GUGCACAUUCGAGGAUAUCGGAGAGGAGUCCUUCGAGAAGGCGAUUCGUGCCGUGUUAUUCUGGACAUGAGGAUCACCCAUGUG	–	–	106	35.7
GUAGCAUACCGAGGAUAUUCAGGGCGUGGAUAUACAUGAGGAUCACCCAUGUGGCGGAAGCCUAGGGAGAAGGCGGGCUGCUUC	–	–	24.6	19.9
GCUGCAUAGGCAGGAUAUGCAAUAAUUCGGAUAAAAUAUAACGAAUUAACAUGAGGAUCACCCAUGUAGAAGGGCCUGUGCAGU	5.95	5.72	–	–
CACGGUGAUGUAGGAUAUAUGCUGGAAUACAGCAUAGAAGGACAUGAGGAUCACCCAUGUAAAGUGUCUCCAAAUAACACCGUG	31.1	77	–	–
CGGUGACGUGUAGGAUAUGGCGCUGGGUUUUGCCCAGAAGGACAUGAGGAUCACCCAUGUGGUAGAGGGCUGGCGGCCGCCCGU	17.1	21.6	–	–
CAGAAGUCAGGAUAUGCUGCUCGUCACUUGCGUGAUGAGUAGCAGAAGGGACAUGAGGAUCACCCAUGUAAAGG	160	417	–	–
CUAAAUCAUGUAGGAUAUGCAUGGCGAAGCUACGCAGAAGGACAUGAGGAUCACCCAUGUCUGUCCGACAGCGUACUGUCGGAC	19.6	112	–	–
UAAAUAAAGUAAGGAUAUACAUGAGGAUUUCUCGUAGAAGGUACAAGACAUGAGGAUCACCCAUGUAUCGCUCCGUAGAGCGUA	–	–	138	237

Sequence	apparent Kd [1] [nM]	apparent Kd [2] [nM]	apparent Kd [3] [nM]	apparent Kd [4] [nM]
AUCCGGCGUGUAGGAUAUGGAAAAAAUUAGGAUCCAGAAGGACAUGAGGAUCACCCAUGUACAUGUAAACAGUCAUCACCGGAA	33.5	51.7	–	–
AUAAUACAUGAGGAUCACCCAUGUAAUUUAACUUGUAAGAUCAAGGAUAUCAGCUCGAAUAGAGCUGAGAAGGUGAUCACAUGU	–	–	169	295
CCCUUUAGAAAAGGGACAUGAGGAUCACCCAUGUAGGCUGCACAGGAUAUCGAUCGGAGGCGGUACGAGAAGGGUGAUGUCAUU	–	–	58.3	72.1
CGUGCUUAUGUAGGAUAUGGUUAUCUAUGUCUAGUUACUAGACAUAGAUAACCAGAAGGACAUGAGGAUCACCCAUGUUGCACG	8.28	15.5	–	–
GAACUGAAGCAUAGCUUUAGUCGUACAUGAGGAUCACCCAUGUAGGAUAUAGUAGGCAUAGCUUACUAGAAGGAUAGAGUGAUC	254	106	–	–
GGGUGCUCACCGCCUUAACAUGAGGAUCACCCAUGUGGAGUGCAGGAUAUACGUUUCUAUCAUACGUAGAAGGGCACCGCGCAG	5.59	5.03	–	–
ACAUAAAUUCGAGGAUAUCGGUGAUAUAAUUUACGAGAAGGCGAUAAAUGUUAUAAACUUAUAGACAUGAGGAUCACCCAUGUA	–	–	35.1	32.5
AAAGCACGAGGAUAUACAUGAGGAUCACCCAUGUAUAAAAAAAAAAAAAAAUCCUCAUGUAGAAGGCGUGCAAA	53.6	41	–	–
CAUUUACAUGAGGAUCACCCAUGUUCUGGCGGGUCAGGAUAUAGAUCGGAUGCGUUCUGUCUAGAAGGGACAUGUU	–	–	72	35.6
AAUUUACAGGGAGGAUAUACAUGAGGAUCACCCAUGUAAUCAUAUGAUAUUUCUUUUGUAUGAGUGUAGAAGGCCCAACUACCA	9.96	8.87	–	–
GGGUACAUCGGAGGAUAUCAUGUAAGUACAUGAGGAUCACCCAUGUCGAUGGAGACAUCGGAGAUUGAGAAGGCCGAUGUACCG	–	–	152	8.71
UCGGCGCGAGGAUAUACGUUUGCUUUUUUGGGUCGUUGCGUACAUGAGGAUCACCCAUGUAGAAGGCGCGCCGC	27.4	187	–	–
AUUUAACAUGAGGAUCACCCAUGUGAGGAUAUGUCCAUAUUCGGCAAAUCGGAUAUGGACAGAAGGCACACCGG	105	194	–	–
UUUGAAUAAGUGAGGAUAUACUGUUAGUAUUGAUUGUAGAAGGUACAUGAGGAUCACCCAUGUUUAGUAUUUAU	16.3	15.9	–	–
GUAGCAUACCGAGGAUAUUCAUACCGUAAACGGACAUGAGGAUCACCCAUGUGGCGAAAGCCUUGGGAGAAGGCGGAAUGCUAC	–	–	556	30.5
UUUUAGUCAGGAUAUACAUGAGGAUCACCCAUGUAAAAUUUUAAUUUAAUUUUAAGGUGUAGAAGGGACAAUUC	48	38.6	–	–
GUGGUUCUCGUAGGAUAUGUAGGAUAUGCCUACAUGAGGAUCACCCAUGUUCGCAUGGCAGAAGGACAGAAGGACGAUCACCAG	–	–	54.6	27.7
UUGGACGUCGUAGGAUAUGUAGGAUAUUCCUACAUGAGGAUCACCCAUGUUGACAUGGGAGAAGGACAGAAGGACGAUGUCCAU	–	–	52.4	176
AGCUACGUUUCGUAGCAGCUAGGUGAGGAUAUCCUUAACAUGAGGAUCACCCAUGUUUAGCCAUGGGAGAAGGCGCCUAGAAAG	–	–	259	21.5
ACAUGAGGAUCACCCAUGUUCACAUAGGAUAUUGAUUAUAUUGGUUAUAGAAUAGUUAUAAUGCUCAAGAAGGAUGCCAGUUGU	–	–	11	8.94
UUAGGCUUCUAGAAGGCGGUCCAGCUAGAGGACCGAGGAUAUAGGCACCUAACAUGAGGAUCACCCAUGUUAGUGAUUCCUCAA	132	166	–	–
AGUAGAUCAGGAUAUACGUGAAAGGUCAAAGUGUCCAAUAUACAUGAGGAUCACCCAUGUAGAAGGGAUCUACA	24.8	111	–	–
ACGGCAGUCAGAGGAUAUGGUUACAUGAGGAUCACCCAUGUCAAGGGUCUAAUUAAGUAUAACUACUAGAAGGCUGAAGGCCUA	154	113	–	–
GUGUCGGGAGGAUAUGCGUGGAUUGUUCUCGUAUGGUGUCUACAUGAGGAUCACCCAUGUAGAAGGUCUGGCGC	20.8	61.1	–	–
AUCAGCUCGUCAGGAUAUACGUCACUGCGUCAGCAGUGUGGUAAGAUCACAUGAGGAUCACCCAUGUAGAAGGGACGAGCUGAA	14.3	267	–	–
UUAAUUAAUUAAUUAUACAUGAGGAUCACCCAUGUAAGUGAUCAGGAUAUCAGCUCGAAUAGAGCUGAGAAGGGAUACAUGAAU	–	–	144	118
GCCAUCGUAUGAGGAUAUGGCACCGAAACGGUGCCAGAAGGCAUGUCAAUAGACAUGAGGAUCACCCAUGUUUUAUCGAUGGCA	–	–	89.7	23.5
